According to ChEMBL document CHEMBL3352570, “ST7612AA1, a thioacetate-ω(γ-lactam carboxamide) derivative selected from a novel generation of oral HDAC inhibitors” (J Med Chem, 2014):

Experiments:
[1] = Half life in human hepatocytes at 5 uM by LCMS/MS analysis; format: ADME, cell-based, Hepatocyte
In short: (§1)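 Incubation in human hepatocytes. […] Values are means of at least three experiments.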

[2] = biological target: Histone deacetylase 3 (Homo sapiens, UniProt O15379); experiment: Inhibition of HDAC3 (unknown origin) using fluorogenic tetrapeptide RHKK(Ac) substrate by fluorescence assay
Chain of Histone deacetylase 3 (O15379 whole entry): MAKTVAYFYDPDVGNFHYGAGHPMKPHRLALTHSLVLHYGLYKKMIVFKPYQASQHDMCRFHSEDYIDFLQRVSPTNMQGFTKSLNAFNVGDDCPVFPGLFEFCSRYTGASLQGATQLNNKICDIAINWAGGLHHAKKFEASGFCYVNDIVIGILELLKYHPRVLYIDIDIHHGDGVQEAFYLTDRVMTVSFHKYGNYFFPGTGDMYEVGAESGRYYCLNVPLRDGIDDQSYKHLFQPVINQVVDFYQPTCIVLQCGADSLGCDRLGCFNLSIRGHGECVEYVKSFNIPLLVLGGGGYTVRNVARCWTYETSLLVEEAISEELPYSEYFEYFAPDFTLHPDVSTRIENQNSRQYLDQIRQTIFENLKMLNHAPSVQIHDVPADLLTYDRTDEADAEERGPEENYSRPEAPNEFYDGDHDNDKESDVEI

[3] = Intrinsic clearance in human hepatocytes assessed per million cells at 5 uM by LCMS/MS analysis; format: ADME, cell-based, Hepatocyte; conditions: read-out: CLH; in short: as §1
[4] = biological target: T1, Protein deacetylase HDAC6 (Homo sapiens, UniProt Q9UBN7); experiment: Inhibition of HDAC6 (unknown origin) using fluorogenic tetrapeptide RHKK(Ac) substrate by fluorescence assay
T1 sequence (Q9UBN7 whole entry): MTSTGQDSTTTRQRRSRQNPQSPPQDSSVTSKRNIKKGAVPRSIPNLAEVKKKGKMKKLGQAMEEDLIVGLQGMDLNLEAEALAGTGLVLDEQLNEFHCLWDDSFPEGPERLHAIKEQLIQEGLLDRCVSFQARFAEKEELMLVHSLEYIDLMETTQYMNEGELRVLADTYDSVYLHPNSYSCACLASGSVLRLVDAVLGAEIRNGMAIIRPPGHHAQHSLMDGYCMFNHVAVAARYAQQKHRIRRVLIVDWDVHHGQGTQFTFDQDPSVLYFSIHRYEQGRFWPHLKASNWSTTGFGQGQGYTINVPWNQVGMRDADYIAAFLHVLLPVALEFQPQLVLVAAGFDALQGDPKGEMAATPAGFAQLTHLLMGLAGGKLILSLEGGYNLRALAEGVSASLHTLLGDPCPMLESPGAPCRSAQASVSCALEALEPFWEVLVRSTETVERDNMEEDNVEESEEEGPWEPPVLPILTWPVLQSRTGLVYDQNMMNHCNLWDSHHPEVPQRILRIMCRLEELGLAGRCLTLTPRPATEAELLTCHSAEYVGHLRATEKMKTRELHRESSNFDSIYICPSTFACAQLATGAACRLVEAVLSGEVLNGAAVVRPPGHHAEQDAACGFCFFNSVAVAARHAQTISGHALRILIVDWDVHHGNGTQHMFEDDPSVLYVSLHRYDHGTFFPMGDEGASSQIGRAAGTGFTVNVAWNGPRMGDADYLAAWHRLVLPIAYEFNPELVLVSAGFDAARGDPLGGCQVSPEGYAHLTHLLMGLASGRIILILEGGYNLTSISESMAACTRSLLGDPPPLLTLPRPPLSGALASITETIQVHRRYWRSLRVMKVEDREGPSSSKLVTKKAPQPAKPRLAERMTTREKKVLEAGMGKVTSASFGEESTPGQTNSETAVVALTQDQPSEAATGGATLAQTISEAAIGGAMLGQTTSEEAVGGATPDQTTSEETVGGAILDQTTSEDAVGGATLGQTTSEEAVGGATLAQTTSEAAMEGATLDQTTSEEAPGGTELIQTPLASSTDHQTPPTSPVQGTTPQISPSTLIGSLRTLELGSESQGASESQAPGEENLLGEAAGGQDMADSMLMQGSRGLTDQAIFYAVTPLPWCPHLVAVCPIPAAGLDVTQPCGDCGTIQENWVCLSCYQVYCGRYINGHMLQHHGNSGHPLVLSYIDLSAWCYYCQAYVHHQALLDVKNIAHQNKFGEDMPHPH

[5] = Efflux ratio of permeability from apical to basolateral side to basolateral to apical side of human Caco2 cells in presence of digoxin; format: ADME, cell-based; conditions: caco-2
In short: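 Caco-2 AB/BA flux ratio measured with digoxin coincubated with test and reference compounds. Means of at least three experiments.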

[6] = biological target: Histone deacetylase 2 (Homo sapiens, UniProt Q92769); experiment: Inhibition of HDAC2 (unknown origin) using fluorogenic tetrapeptide RHKK(Ac) substrate by fluorescence assay
Chain of Histone deacetylase 2 (Q92769 whole entry): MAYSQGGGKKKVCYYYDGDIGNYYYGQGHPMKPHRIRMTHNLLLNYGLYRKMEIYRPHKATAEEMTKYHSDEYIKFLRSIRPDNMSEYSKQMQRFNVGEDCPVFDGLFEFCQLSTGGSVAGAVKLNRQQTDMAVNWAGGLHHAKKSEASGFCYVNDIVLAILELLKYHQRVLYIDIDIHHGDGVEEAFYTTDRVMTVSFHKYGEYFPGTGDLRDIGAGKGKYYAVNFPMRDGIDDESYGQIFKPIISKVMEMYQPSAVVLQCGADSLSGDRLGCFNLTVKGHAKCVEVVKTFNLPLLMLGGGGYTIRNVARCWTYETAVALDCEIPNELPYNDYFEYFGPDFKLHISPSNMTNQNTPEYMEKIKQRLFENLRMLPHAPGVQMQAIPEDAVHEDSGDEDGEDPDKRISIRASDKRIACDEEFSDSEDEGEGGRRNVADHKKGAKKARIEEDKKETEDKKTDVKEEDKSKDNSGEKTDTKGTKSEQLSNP

## O=C1CC[C@@H](C(=O)N[C@H](CCCCCS)C(=O)Nc2ccccc2)N1
[1]
  half-life at 5 µM: 45 min
[2]
  IC50: 5 nM
[3]
  hepatocyte CLint at 5 µM: 15.4 µL/min/1e6 cells
[4]
  IC50: 3 nM
[5]
  Ratio: 3.6
[6]
  IC50: 78 nM
